Scp-1 inhibitor = blocks human Scp-1 phosphatase activity; Q9GZU7; Recombinant Scp1, phosphopeptide, malachite green phosphate absorbance; inhibition, % at 20 µM; hit rate 0.88% among 340,000;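 active means inhibition above about 50% at 20 µM, limit read from the data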;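 further: plate controls were DMSO wells with enzyme for no effect and wells lacking enzyme for full effect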
Target sequence (Q9GZU7 76-261 limits assumed): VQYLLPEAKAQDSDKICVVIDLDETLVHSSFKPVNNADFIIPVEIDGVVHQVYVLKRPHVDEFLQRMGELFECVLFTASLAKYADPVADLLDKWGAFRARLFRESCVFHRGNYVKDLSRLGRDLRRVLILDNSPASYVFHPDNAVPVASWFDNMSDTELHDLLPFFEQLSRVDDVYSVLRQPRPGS
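Assay system: SCP-1 catalytic fragment, aa 76-261 | Buffer or medium: Tris acetate buffer pH 5.5 with MgCl2 and Tween-20 | Compound: One concentration, 20 µM, with 1.0% DMSO | Also added: Phospho 17-mer peptide substrate | Signal: Absorbance at 630 nm | Incubation: 45 min enzyme reaction at room temperature | Measure: % inhibition of SCP-1 phosphate liberation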
LMPTP block = LMPTP (human) inhibition; hit rate 0.22% among 360,000; inhibition, % at 20 µM; recombinant LMPTP-A, OMFP fluorogenic substrate, fluorescence intensity; P24666;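 active means compounds that cut the enzyme signal by at least half of the control window in the single-dose screen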;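 further: plate controls were DMSO wells with enzyme plus substrate for no effect and substrate without enzyme for full effect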
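Test system: LMPTP-A phosphatase enzyme. Amount: LMPTP-A at 0.625 nM final in the reaction. Reagent: OMFP substrate, 400 µM final. Times: 50 min at room temperature. Signal: endpoint fluorescence intensity from OMFP dephosphorylation. Read-out basis: % inhibition. Benchmarks: no-enzyme and uninhibited controls.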
NadD inh = NadD (S. aureus) enzyme inhibition; purified NadD enzyme, colorimetric absorbance read-out; inhibition, % at 20 µM; hit rate 0.78% among 360,000; in the data active means inhibition above about 26%
rCAG binder = binds r(CAG) RNA repeats; inhibition, % at 3 µM; hit rate 1.3% among 370,000; r(CAG) RNA repeat, TO-PRO-1 dye displacement fluorescence;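 active means inhibition above the plate cutoff, the mean of all test compounds on that plate plus 3 SD, cut at about 35% in these data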;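 further: 0% = DMSO alone and 100% = 100 µM mitoxantrone as full dye displacement; higher means more dye released from RNA so lower well fluorescence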
STEP block = inhibitors of human striatal-enriched phosphatase STEP. P54829. recombinant STEP, OMFP fluorogenic substrate, fluorescence. inhibition, % at 20 µM. hit rate 0.25% among 360,000. AID 588621;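 active means inhibition at 20 µM, scaled per plate between control wells, above about 37%, limit read from the data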;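 further: 0% = DMSO with enzyme and substrate and 100% = substrate only without enzyme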
Target sequence (P54829 whole entry, looked up): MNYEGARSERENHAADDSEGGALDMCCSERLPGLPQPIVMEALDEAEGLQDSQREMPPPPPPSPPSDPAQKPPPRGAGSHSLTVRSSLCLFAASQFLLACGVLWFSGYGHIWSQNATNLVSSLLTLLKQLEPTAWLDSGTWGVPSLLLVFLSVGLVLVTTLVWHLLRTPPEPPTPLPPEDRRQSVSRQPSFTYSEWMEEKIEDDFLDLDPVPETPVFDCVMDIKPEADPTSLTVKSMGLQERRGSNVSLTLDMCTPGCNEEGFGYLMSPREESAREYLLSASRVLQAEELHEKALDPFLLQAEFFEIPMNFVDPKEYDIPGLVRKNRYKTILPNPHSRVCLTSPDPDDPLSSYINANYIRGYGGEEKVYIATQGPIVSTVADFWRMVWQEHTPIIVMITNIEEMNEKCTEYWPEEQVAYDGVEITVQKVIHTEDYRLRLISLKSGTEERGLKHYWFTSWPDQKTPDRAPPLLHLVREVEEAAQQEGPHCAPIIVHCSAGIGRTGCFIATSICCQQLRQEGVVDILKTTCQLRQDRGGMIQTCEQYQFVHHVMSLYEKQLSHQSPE
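System: isolated STEP enzyme; schedule: 20 min enzyme reaction at room temperature, protected from light; medium: Bis-Tris buffer pH 6.0, 2.5 mM DTT, 0.005% Tween 20; signal: fluorescence, 480/540 nm; dosing: single compound dose of 20 µM, 1% DMSO final; also added: OMFP substrate, 25 µM final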
rCAG bind conf = r(CAG) RNA repeat binding, confirmation; inhibition, % at 3 µM; shares compounds with rCAG binder; hit rate 70% among 4,300; TO-PRO-1 dye displacement fluorescence; AID 652065;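 active means inhibition above a per-plate cutoff, the mean inhibition of sample wells plus 3 SD, cut at about 35% in these data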;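 further: loss of TO-PRO-1 fluorescence as compound displaces dye from 1x1 AA loop RNA; 0% = DMSO only wells and 100% = 100 µM mitoxantrone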
dCAG dye counter = counter-screen for rCAG RNA binders: DNA CAG dye complex inhibitors; hit rate 94% among 4,300; shares compounds with rCAG binder; inhibition, % at 3 µM; d(CAG) DNA oligo TO-PRO-1 dye displacement, fluorescence;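 active means inhibition above its plate's cutoff, the mean test-well inhibition plus 3 SD, cut at about 4.8% in these data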;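 further: 0% = DNA dye mix with DMSO and 100% = 100 µM mitoxantrone; hits displace the dye from DNA and so lower well fluorescence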
dCAG dye DR = DNA CAG dye complex inhibition, dose response counter-screen; AID 686960; DNA CAG/GTC duplex TO-PRO-1 dye displacement fluorescence; IC50, µM; hit rate 20% among 250; shares compounds with rCAG binder; in the data active means IC50 below about 10 µM
* = called active by the depositor; i = inactive; . = no result shown. Most compounds without a hit are left out; they make up all but 2.6% or so of the library.

SMILES	Scp-1 inhibitor	LMPTP block	NadD inh	rCAG binder	STEP block	rCAG bind conf	dCAG dye counter	others
Cc1cccc(CCNC(=O)c2ccc3c(c2)ncn3C2CCCCC2)c1	.	.	.	0.0	.	.	.
Cc1cc(C)cc(CC(=O)N2CCC2(C)C(=O)NS(=O)(=O)c2ccc(C(C)(C)C)cc2)c1 (centres undefined)	.	-1.7	0.1	57.8*	-1.4	50.0*	15.1*
C#CCNC(=O)C[C@H]1C[C@@]2(C(=O)OC)C(=C[C@H](C(C)C)O[C@@H]2C2CC2)N(Cc2cccc3ccccc23)C1=O	.	.	.	2.2	.	.	.
O=C(Nc1ccc(S(=O)(=O)Nc2ncccn2)cc1)c1cccc(Br)c1	-11.7	-6.9	-4.7	-1.4	-0.2	.	.
Cc1ccc(/C=c2\s/c(=C(/C#N)C(=O)N3CCCC3)n(Cc3ccco3)c2=O)s1	0.2	3.8	24.3	34.6*	-1.5	12.4	10.2*
O=C(NCCc1ccccc1)OCc1cn(-c2ccc(Cl)cc2)nn1	.	.	.	0.3	.	.	.
CC(=O)NCCNc1nc(NCc2ccccc2)nc2ccsc12	.	28.6	-6.4	0.3	-3.9	.	.
O=C(NNS(=O)(=O)c1cccc(Cl)c1)c1cc(-c2ccc(F)cc2)nc2ccccc12	-0.3	3.0	6.4	43.8*	0.7	44.0*	15.0*
Cc1nn(-c2ccccc2)c(C)c1/C=N/NC(=O)c1cccs1	-4.4	-0.3	-0.6	-2.9	-5.9	.	.
C=CCOc1ccc(/C=C2\C(=N)N3N=C(S(=O)(=O)CC)SC3=NC2=O)cc1OC	2.7	-0.1	4.3	36.0*	-3.1	81.5*	42.1*
O=C1[C@@H](CCc2ccccc2)[C@@H]2c3cc4ccccc4cc3C=NN2[C@@H]2c3cc4ccccc4cc3C=NN12	.	.	.	5.8	.	.	.
CCc1ccc(N2C(=O)C[C@@](C#N)(C(=O)OC)[C@H]2c2ccccc2)cc1	.	.	.	0.6	.	.	.
CCC(Sc1nc(-c2cccc(OC)c2)c(C#N)c(=O)[nH]1)C(=O)Nc1nnc(C(C)C)s1 (centres undefined)	7.2	-0.2	1.1	75.3*	0.9	74.8*	38.2*
O=C(CSC1=NS(=O)(=O)c2cc(Cl)ccc2N1)Nc1ccccc1C(F)(F)F	7.4	-0.3	3.6	52.0*	-0.5	51.7*	10.9*	dCAG dye DR=>29.9
CC(CCN1CCC(C(O)(c2ccccc2)c2ccccc2)CC1)Oc1ccc(F)cc1 (centres undefined)	.	.	.	-0.9	.	.	.
O=Nc1ccc(O)c2ncccc12	8.6	2.3	-1.4	-1.6	2.0	.	.
O=C(O)c1ccc(N/N=C/c2cn(Cc3ccccc3F)c3ccccc23)cc1	-10.6	5.9	10.0	77.8*	-2.2	80.5*	45.0*
Cc1ccc([C@H]2C(C(=O)O)=C[C@@H](CC3CCCC3)N2S(=O)(=O)c2ccc(C)cc2)cc1	-19.6	0.0	5.6	67.9*	1.5	73.1*	27.3*	dCAG dye DR=i
Cc1ccc(CN2CCCCC(NC(=O)Nc3ccccc3-c3ccccc3)C2=O)cc1 (centres undefined)	.	.	.	2.3	.	.	.
CN=C1S/C(=C\c2ccc(OCC(=O)OC)c(OC)c2)C(=O)N1C	-8.3	1.0	-1.8	-4.7	0.1	.	.
O=C(NN=C1CCN(Cc2ccccc2)CC1)c1cc2ccccc2cc1O	1.6	3.9	42.0*	51.7*	-2.2	56.9*	29.9*
O=C(CN1C(=O)/C(=C2\SC(=S)N(CCS(=O)(=O)O)C2=O)c2ccccc21)Nc1cccc(Br)c1	101.3*	82.6*	51.0*	88.1*	97.9*	89.5*	65.4*
C[C@H]1COc2cc(N3CCCC3)ccc2S(=O)(=O)N1C	.	.	.	-0.1	.	.	.
O=C(O)COc1ccccc1/C=N/NC(=O)CSc1nc2ccccc2n1Cc1ccccc1	13.8	-0.6	7.1	45.1*	1.2	54.6*	16.5*
CCc1nnc(NS(=O)(=O)c2ccc(NC(=O)c3cccc4ccccc34)cc2)s1	-3.2	0.0	3.7	63.7*	1.7	44.1*	15.7*
SMILES	Scp-1 inhibitor	LMPTP block	NadD inh	rCAG binder	STEP block	rCAG bind conf	dCAG dye counter	others
CCCCNC(=O)c1nc(C2CCN(S(=O)(=O)c3csc(C(=O)O)c3)CC2)oc1-c1ccccc1	.	-1.4	-4.7	44.2*	-1.4	39.4*	11.3*	dCAG dye DR=>29.9
O=C(O)/C(=C/c1ccc(Cl)c([N+](=O)[O-])c1)c1ccc(S(=O)(=O)N2CCCCC2)s1	16.1	0.4	8.1	89.2*	2.8	76.9*	40.5*
O=C(O)c1cc(-c2c[nH]c3ccccc23)nc2ccc3ccccc3c12	0.8	-0.6	2.1	52.0*	-4.0	45.0*	11.2*
COC(=O)c1c(N2C(=O)Nc3ccccc3N2O)sc2c1CCCC2	-9.0	0.7	-1.8	40.4*	2.4	36.1*	8.4*
COc1cccc(/C=C2\SC(=S)N(C(Cc3ccccc3)C(=O)O)C2=O)c1 (centres undefined)	-8.7	6.6	14.8	68.6*	8.2	77.9*	30.6*	dCAG dye DR=i
CN(C(=O)COC(=O)c1cc(NS(=O)(=O)c2cc([N+](=O)[O-])ccc2Cl)ccc1O)C1CCCCC1	-15.5	2.7	7.6	56.0*	-1.8	52.8*	16.7*
COC(=O)C1=C(C)N(Cc2ccc(C(F)(F)F)cc2)C(=NCc2ccc(C(F)(F)F)cc2)NC1c1ccc(F)cc1 (centres undefined)	.	.	.	5.4	.	.	.
CCCCNC(=O)C[C@@H]1C(=O)N2CCCC3=C2[C@@]1(C(=O)OC)CCCC3	.	.	.	1.7	.	.	.
Cc1cc(S(=O)(=O)Nc2nc(CN3CCOCC3)nc3sc4c(c23)CCC4)ccc1F	10.6	0.5	11.8	53.7*	-0.1	49.3*	13.8*
CCCN(CCC)S(=O)(=O)c1ccc(C(=O)NCc2n[nH]c(=S)n2-c2ccc(Cl)c(Cl)c2)cc1	-2.8	0.2	17.5	35.0*	-1.2	28.9	7.0*
CCS(=O)(=O)C1=NSC2=NC(=O)/C(=C\c3ccc(OC(=O)c4ccco4)c(OC)c3)C(=N)N21	13.1	-1.5	5.3	20.7	-0.4	.	.
O=C(c1cc(Br)cc(Br)c1)N1CCC(Oc2cccnc2)CC1	.	.	.	2.4	.	.	.
COc1ccc(S(=O)(=O)Nc2ccccc2C(=O)Nc2nc(-c3ccc(F)cc3)cs2)cc1OC	-12.6	4.3	1.9	87.0*	-0.9	89.3*	70.7*
